Source: ChEMBL document CHEMBL1765017, “Homoisoflavonoids: natural scaffolds with potent and selective monoamine oxidase-B inhibition properties” (J Med Chem, 2011)

Assays:
[1] = molecular target: T1, Amine oxidase [flavin-containing] B (Homo sapiens, UniProt P27338); assay: biochemical; format: cell-based, BTI-TN-5B1-4
T1 sequence (P27338 whole entry): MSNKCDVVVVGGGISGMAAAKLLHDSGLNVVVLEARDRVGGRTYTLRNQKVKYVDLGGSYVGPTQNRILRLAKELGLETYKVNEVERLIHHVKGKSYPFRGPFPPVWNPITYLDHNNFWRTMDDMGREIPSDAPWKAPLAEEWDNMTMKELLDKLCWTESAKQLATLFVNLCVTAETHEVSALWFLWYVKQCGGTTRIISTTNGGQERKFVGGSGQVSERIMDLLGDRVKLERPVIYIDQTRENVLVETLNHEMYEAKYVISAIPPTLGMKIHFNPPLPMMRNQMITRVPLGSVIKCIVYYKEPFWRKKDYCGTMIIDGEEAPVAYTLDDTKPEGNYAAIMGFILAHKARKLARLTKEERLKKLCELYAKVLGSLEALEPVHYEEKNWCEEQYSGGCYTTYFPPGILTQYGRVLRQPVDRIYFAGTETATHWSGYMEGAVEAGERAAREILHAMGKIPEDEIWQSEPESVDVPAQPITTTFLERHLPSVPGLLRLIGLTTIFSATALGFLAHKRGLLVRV

[2] = molecular target: T2, Amine oxidase [flavin-containing] A (Homo sapiens, UniProt P21397); assay: Inhibition of human recombinant MAO-A expressed in baculovirus infected BTI-TN-5B1-4 insect sells assessed as hydrogen peroxide production at 100 uM by fluorimetric method; settings: for inhibition (INH): human, bti-tn-5b1-4, 100 µM; for inhibition at 100 µM: BTI-TN-5B1-4, human
T2 sequence (P21397 whole entry): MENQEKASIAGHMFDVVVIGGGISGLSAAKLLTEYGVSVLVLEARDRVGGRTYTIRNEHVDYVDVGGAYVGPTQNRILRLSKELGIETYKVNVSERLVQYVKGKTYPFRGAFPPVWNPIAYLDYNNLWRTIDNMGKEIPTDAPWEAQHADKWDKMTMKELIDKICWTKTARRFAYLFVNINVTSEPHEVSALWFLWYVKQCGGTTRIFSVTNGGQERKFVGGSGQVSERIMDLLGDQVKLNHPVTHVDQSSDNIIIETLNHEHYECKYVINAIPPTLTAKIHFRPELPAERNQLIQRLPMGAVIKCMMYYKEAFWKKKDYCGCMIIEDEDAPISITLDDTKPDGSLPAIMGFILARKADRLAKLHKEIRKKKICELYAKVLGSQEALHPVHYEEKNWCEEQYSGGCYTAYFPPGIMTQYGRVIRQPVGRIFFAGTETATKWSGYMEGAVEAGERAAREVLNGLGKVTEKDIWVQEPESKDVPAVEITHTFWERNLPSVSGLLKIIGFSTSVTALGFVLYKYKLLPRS
In short: (§1)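 Microsomal human MAO-A or MAO-B from BTI-TN-5B1-4 insect cells infected with recombinant baculovirus carrying the isoform cDNA. p-Tyramine was the substrate for both isoforms. H2O2 production was detected fluorimetrically with the Amplex Red reagent. Compounds were checked for direct reaction with Amplex Red. Highest concentrations tested were 100 μM, or 1 mM for some compounds.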

[3] = molecular target: T1, Amine oxidase [flavin-containing] B; assay: Inhibition of human recombinant MAO-B expressed in baculovirus infected BTI-TN-5B1-4 insect sells assessed as hydrogen peroxide production at 100 uM by fluorimetric method; settings: for inhibition (INH): human, bti-tn-5b1-4, 100 µM; for inhibition at 100 µM: BTI-TN-5B1-4, human
In short: as §1

[4] = molecular target: T2, Amine oxidase [flavin-containing] A; assay: Inhibition of human recombinant MAO-A expressed in baculovirus infected BTI-TN-5B1-4 insect sells assessed as hydrogen peroxide production by fluorimetric method
Homo sapiens = species: Homo sapiens; assay: Selectivity index, ratio of IC50 for human MAO-A to IC50 for human MAO-B
In short: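 SI = IC50(hMAO-A)/IC50(hMAO-B). IC50s come from the Amplex Red fluorimetric assay of H2O2 from p-tyramine using baculovirus-expressed human isoforms, mean ± SEM of five experiments.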

[5] = molecular target: T2, Amine oxidase [flavin-containing] A; assay: Inhibition of human recombinant MAO-A expressed in baculovirus infected BTI-TN-5B1-4 insect sells assessed as hydrogen peroxide production at 50 uM measured after repeated washing by fluorimetric method; settings: BTI-TN-5B1-4, human
[6] = molecular target: T2, Amine oxidase [flavin-containing] A; assay: Inhibition of human recombinant MAO-A expressed in baculovirus infected BTI-TN-5B1-4 insect sells assessed as hydrogen peroxide production at 50 uM by fluorimetric method; settings: BTI-TN-5B1-4, human
[7] = molecular target: T1, Amine oxidase [flavin-containing] B; assay: Inhibition of human recombinant MAO-B expressed in baculovirus infected BTI-TN-5B1-4 insect sells assessed as hydrogen peroxide production at 10 nM measured after repeated washing by fluorimetric method; settings: BTI-TN-5B1-4, human
[8] = molecular target: T1, Amine oxidase [flavin-containing] B; assay: Inhibition of human recombinant MAO-B expressed in baculovirus infected BTI-TN-5B1-4 insect sells assessed as hydrogen peroxide production at 10 nM by fluorimetric method; settings: BTI-TN-5B1-4, human
[9] = molecular target: T1, Amine oxidase [flavin-containing] B; assay: Inhibition of human recombinant MAO-B expressed in baculovirus infected BTI-TN-5B1-4 insect sells assessed as hydrogen peroxide production at 1 mM by fluorimetric method; settings: bti-tn-5b1-4, 1000 µM
In short: as §1

[10] = molecular target: T2, Amine oxidase [flavin-containing] A; assay: Inhibition of human recombinant MAO-A expressed in baculovirus infected BTI-TN-5B1-4 insect sells assessed as hydrogen peroxide production at 500 uM by fluorimetric method; settings: BTI-TN-5B1-4, human
In short: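 Microsomal hMAO-A from insect cells (BTI-TN-5B1-4) infected with recombinant baculovirus carrying the hMAO-A cDNA. Fluorimetric Amplex Red assay measures H2O2 formed from p-tyramine, the substrate. Percent inhibition is expressed against control activity, given as pmol p-tyramine oxidised per min. Mean ± SEM of five experiments.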

[11] = molecular target: T2, Amine oxidase [flavin-containing] A; assay: Inhibition of human recombinant MAO-A expressed in baculovirus infected BTI-TN-5B1-4 insect sells assessed as hydrogen peroxide production at 500 uM measured after repeated washing by fluorimetric method; settings: BTI-TN-5B1-4, human
In short: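 Microsomal hMAO-A from insect cells infected with recombinant baculovirus. After exposure to inhibitor, the enzyme was washed repeatedly by centrifugation-ultrafiltration. Remaining activity was then read by Amplex Red fluorescence as H2O2 formed from p-tyramine. Percent inhibition is compared with before washing by ANOVA/Dunnett's. Mean ± SEM, n = 5.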

| Structure (SMILES) | IC50 [1] | inhibition (INH) [2] | further results |
| --- | --- | --- | --- |
| O=C1/C(=C/c2ccc(Cl)cc2)COc2ccccc21 | 154 nM | Not Active | – |
| O=c1c(Cc2ccccc2)coc2ccccc12 | – | Not Active | inhibition (INH) [3]: Not Active |
| O=C1c2ccccc2OCC1Cc1ccc(Cl)cc1 (stereo unspecified) | 7370 nM | Not Active | – |
| O=c1c(Cc2ccc(Cl)cc2)coc2cc(Cl)cc(Cl)c12 | 439 nM | – | inhibition at 100 µM [2]: 40% |
| COc1ccc(Cc2coc3cc(OC)cc(OC)c3c2=O)cc1 | – | Not Active | inhibition at 100 µM [3]: 40% |
| O=C1/C(=C/c2ccc(Cl)cc2)COc2ccc(Cl)cc21 | 31.8 nM | Not Active | – |
| COc1ccc(/C=C2\COc3ccccc3C2=O)cc1 | 58.9 nM | Not Active | – |
| O=C1/C(=C/c2ccc(Cl)cc2)COc2cc(Cl)cc(Cl)c21 | 13 nM | Not Active | – |
| O=C1c2ccccc2OCC1Cc1ccc(O)cc1 (stereo unspecified) | – | Not Active | inhibition at 100 µM [3]: 40% |
| O=c1c(Cc2ccc(O)cc2)coc2ccccc12 | – | Not Active | inhibition at 100 µM [3]: 40% |
| O=C1c2ccccc2OCC1Cc1ccccc1 (stereo unspecified) | 58500 nM | Not Active | – |
| COc1ccc(/C=C2\COc3ccccc3C2=O)c(OC)c1 | 248 nM | Not Active | – |
| COc1cc(/C=C2\COc3ccccc3C2=O)ccc1O | 104 nM | – | inhibition at 100 µM [2]: 40% |
| O=C1/C(=C/c2ccc(O)cc2)COc2cc(O)cc(O)c21 | 8.61 nM | – | IC50 [4]: 11500 nM; Ratio IC50 (Homo sapiens): 1330; inhibition at 50 µM [5]: 61.8%; inhibition at 50 µM [6]: 68.3%; inhibition at 0.01 µM [7]: 36.2%; inhibition at 0.01 µM [8]: 48.7% |
| COc1ccc(/C=C2\COc3ccccc3C2=O)c(O)c1 | 1330 nM | – | inhibition at 100 µM [2]: 40% |
| COc1cc(/C=C2\COc3ccccc3C2=O)cc(OC)c1OC | 20700 nM | Not Active | – |
| O=C1c2c(Cl)cc(Cl)cc2OCC1Cc1ccc(Cl)cc1 (stereo unspecified) | 4590 nM | Not Active | – |
| CN(C)c1ccc(/C=C2\COc3ccccc3C2=O)cc1 | 8.51 nM | Not Active | – |

| Structure (SMILES) | IC50 [1] | inhibition (INH) [2] | further results |
| --- | --- | --- | --- |
| O=C1/C(=C/c2ccc(O)c([N+](=O)[O-])c2)COc2ccccc21 | 491 nM | Not Active | – |
| O=c1c(Cc2ccc(Cl)cc2)coc2ccccc12 | – | Not Active | inhibition (INH) [3]: Not Active |
| O=c1c(Cc2ccc(Cl)cc2)coc2ccc(Cl)cc12 | – | Not Active | inhibition at 100 µM [3]: 40% |
| O=C1/C(=C/c2ccccc2)COc2ccccc21 | 480 nM | Not Active | – |
| COc1cccc(/C=C2\COc3ccccc3C2=O)c1OC | 1920 nM | Not Active | – |
| COc1ccc(Cc2coc3ccccc3c2=O)cc1 | 21600 nM | Not Active | – |
| COc1ccc(/C=C2\COc3ccccc3C2=O)cc1O | 477 nM | Not Active | – |
| COc1ccc(/C=C2\COc3ccccc3C2=O)c(OC)c1OC | 1310 nM | Not Active | – |
| Nc1cc(/C=C2\COc3ccccc3C2=O)ccc1O | 484 nM | – | IC50 [4]: 1440 nM; Ratio IC50 (Homo sapiens): 3 |
| O=C(NCCN1CCOCC1)c1ccc(Cl)cc1 [MOCLOBEMIDE] | – | – | inhibition (INH) [9]: Not Active; inhibition at 500 µM [10]: 86%; inhibition at 500 µM [11]: 11.4% |
| O=C1/C(=C/c2ccc(O)c(O)c2)COc2ccccc21 | 141 nM | – | IC50 [4]: 4740 nM; Ratio IC50 (Homo sapiens): 34 |
| O=C1/C(=C/c2ccccc2)COc2ccc(Cl)cc21 | 331 nM | Not Active | – |
| COc1ccc(/C=C2\COc3cc(OC)cc(OC)c3C2=O)cc1 | 1570 nM | Not Active | – |
| O=C(O)c1cc(/C=C2\COc3ccccc3C2=O)ccc1O | – | Not Active | inhibition (INH) [3]: Not Active |
| O=C1c2cc(Cl)ccc2OCC1Cc1ccc(Cl)cc1 (stereo unspecified) | 3070 nM | Not Active | – |
| CC(=O)Nc1ccc(/C=C2\COc3ccccc3C2=O)cc1 | 1060 nM | – | IC50 [4]: 2100 nM; Ratio IC50 (Homo sapiens): 2 |
| O=C1/C(=C/c2ccc(O)cc2)COc2ccccc21 | 55.4 nM | Not Active | – |
| Nc1ccc(/C=C2\COc3ccccc3C2=O)cc1 | 879 nM | Not Active | – |
